# From ChEMBL document CHEMBL2176880 (J Med Chem, 2012)
# Activity calls are given as the source filed them.
# Experiments:
# Rattus norvegicus [1] = assay: Effect on sleep-wake stages in Sprague-Dawley rat sleep-wake EEG paradigm model assessed as induction of sleep fragmentation at 3 mg/kg, po; type: organism-based; parameters: dose 3 mg/kg, route oral; details: in vivo
# In short: (§1)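 Male Sprague−Dawley rats (250−300 g) chronically implanted with EEG, EMG and EOG electrodes; n = 8 per group. A 20 h recording after oral saline was followed by a 20 h recording at the same circadian time after oral vehicle (20% CD + 2H2T) or compound (3 mg/kg), starting at 13:30 in the lights-on period. 2 s epochs scored into sleep−wake stages; REM onset latency and state transitions determined. Wilcoxon−Mann−Whitney tests against vehicle.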
# Rattus norvegicus [2] = assay: Inhibition of REM sleep state in Sprague-Dawley rat sleep-wake EEG paradigm model assessed as efficacy free concentration at 3 mg/kg, po; type: functional
# Rattus norvegicus [3] = assay: Inhibition of REM sleep state in Sprague-Dawley rat sleep-wake EEG paradigm model at 3 mg/kg, po; type: functional, organism-based; parameters: dose 3 mg/kg; in short: as §1
# Cytochrome P450 3A4 = Cytochrome P450 3A4 (Homo sapiens, UniProt P08684); assay: Inhibition of CYP3A4; type: ADME
# Chain of Cytochrome P450 3A4 (P08684 whole entry): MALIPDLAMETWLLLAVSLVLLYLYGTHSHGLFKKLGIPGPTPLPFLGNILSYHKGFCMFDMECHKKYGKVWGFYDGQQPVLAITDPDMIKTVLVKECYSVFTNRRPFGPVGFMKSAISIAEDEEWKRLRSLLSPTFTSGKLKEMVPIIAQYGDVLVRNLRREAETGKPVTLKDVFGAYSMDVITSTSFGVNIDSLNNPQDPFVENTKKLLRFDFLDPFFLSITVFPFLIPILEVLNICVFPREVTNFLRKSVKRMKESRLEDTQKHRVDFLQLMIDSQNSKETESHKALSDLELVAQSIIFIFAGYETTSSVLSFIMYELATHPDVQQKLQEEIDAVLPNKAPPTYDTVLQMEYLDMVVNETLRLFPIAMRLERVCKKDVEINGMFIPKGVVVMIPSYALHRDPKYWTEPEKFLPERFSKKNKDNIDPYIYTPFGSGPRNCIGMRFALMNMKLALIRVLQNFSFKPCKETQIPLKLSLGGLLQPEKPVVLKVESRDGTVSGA
# [4] = Dissociation constant, pKa of the compound; type: physicochemical
# Cytochrome P450 2C19 = Cytochrome P450 2C19 (Homo sapiens, UniProt P33261); assay: Inhibition of CYP2C19; type: ADME
# Chain of Cytochrome P450 2C19 (P33261 whole entry): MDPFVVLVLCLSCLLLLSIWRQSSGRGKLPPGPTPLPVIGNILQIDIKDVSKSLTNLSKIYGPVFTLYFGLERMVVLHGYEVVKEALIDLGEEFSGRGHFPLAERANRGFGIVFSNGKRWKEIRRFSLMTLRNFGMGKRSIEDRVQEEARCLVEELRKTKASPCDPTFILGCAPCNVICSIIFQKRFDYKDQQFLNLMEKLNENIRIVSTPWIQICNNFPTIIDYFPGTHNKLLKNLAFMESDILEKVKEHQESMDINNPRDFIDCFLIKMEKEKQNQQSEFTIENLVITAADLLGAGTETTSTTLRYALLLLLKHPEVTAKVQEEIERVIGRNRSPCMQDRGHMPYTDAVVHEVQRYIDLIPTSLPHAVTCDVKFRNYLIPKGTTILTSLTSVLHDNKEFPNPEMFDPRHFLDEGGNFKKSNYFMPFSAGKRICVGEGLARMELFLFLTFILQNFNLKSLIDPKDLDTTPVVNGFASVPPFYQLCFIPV
# Canis familiaris = assay: Cardiotoxicity in anesthetized dog assessed as proarrhythmic potency; type: toxicity, organism-based, Canis lupus familiaris; details: in vivo
# Salmonella typhimurium = assay: Mutagenicity in Salmonella typhimurium TA98 up to […]; type: toxicity, organism-based; details: salmonella enterica subsp. enterica serovar typhimurium
# MDR1 [5] = assay: Apparent permeability from apical to basolateral side in MDR1 expressing pig LLC-PK1 cells; type: ADME, cell-based, Sus scrofa
# Rattus norvegicus [6] = assay: Prolongation of REM sleep onset latency in Sprague-Dawley rat sleep-wake EEG paradigm model at 3 mg/kg, po; type: functional, organism-based; parameters: dose 3 mg/kg; in short: as §1
# Mus musculus [7] = assay: Antipsychotic activity in subcutaneously dosed NMRI mouse assessed as reversal of PCP-induced hyperlocomotion; type: functional
# In short: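 Nonhabituated mice given vehicle or test compound sc, then immediately challenged with PCP (5.0 mg/kg, sc) or vehicle and placed singly in open fields for 30 min. Distance travelled measured by video tracking. Responder criterion: total distance < 5500 counts.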
# [8] = Clearance in dog rat at 1 mg/kg, iv or […], po; type: ADME, organism-based, Canis lupus familiaris; details: in vivo
# [9] = AUC (0 to infinity) in dog rat at 1 mg/kg, iv or […], po; type: ADME, organism-based, Canis lupus familiaris; details: plasma
# Cytochrome P450 2D6 = Cytochrome P450 2D6 (Homo sapiens, UniProt P10635); assay: Inhibition of CYP2D6; type: ADME
# Chain of Cytochrome P450 2D6 (P10635 whole entry): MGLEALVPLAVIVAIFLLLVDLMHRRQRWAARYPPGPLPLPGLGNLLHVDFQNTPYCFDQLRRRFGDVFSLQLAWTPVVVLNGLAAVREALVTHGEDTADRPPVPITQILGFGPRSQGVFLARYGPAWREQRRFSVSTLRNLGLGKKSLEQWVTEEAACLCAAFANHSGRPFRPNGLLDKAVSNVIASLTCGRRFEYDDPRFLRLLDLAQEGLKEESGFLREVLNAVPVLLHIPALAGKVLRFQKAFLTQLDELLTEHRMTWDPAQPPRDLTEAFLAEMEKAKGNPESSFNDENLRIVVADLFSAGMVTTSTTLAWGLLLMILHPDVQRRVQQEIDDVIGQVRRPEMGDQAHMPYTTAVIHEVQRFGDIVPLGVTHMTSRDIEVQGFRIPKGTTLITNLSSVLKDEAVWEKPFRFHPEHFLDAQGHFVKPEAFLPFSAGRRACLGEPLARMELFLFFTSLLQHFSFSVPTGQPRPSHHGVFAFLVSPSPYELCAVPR
# [10] = Lipophilicity, log P of the compound at pH 7; details: buffer
# [11] = Oral bioavailability in dog rat at […]; type: ADME, organism-based, Canis lupus familiaris; details: in vivo
# TK6 [12] = assay: Genotoxicity in human TK6 cells in presence of rat liver S9 fraction up to 150 ug/ml; type: toxicity, cell-based
# In short: (§2)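 In vitro micronucleus test in human lymphoblastoid TK6 cells, with or without metabolic activation by rat liver S9, tested up to 150 μg/mL.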
# Mus musculus [13] = assay: Antipsychotic activity in subcutaneously dosed NMRI mouse assessed as efficacy free concentration causing reversal of PCP-induced hyperlocomotion; type: functional
# Cytochrome P450 2C9 = Cytochrome P450 2C9 (Homo sapiens, UniProt P11712); assay: Inhibition of CYP2C9; type: ADME
# Chain of Cytochrome P450 2C9 (P11712 whole entry): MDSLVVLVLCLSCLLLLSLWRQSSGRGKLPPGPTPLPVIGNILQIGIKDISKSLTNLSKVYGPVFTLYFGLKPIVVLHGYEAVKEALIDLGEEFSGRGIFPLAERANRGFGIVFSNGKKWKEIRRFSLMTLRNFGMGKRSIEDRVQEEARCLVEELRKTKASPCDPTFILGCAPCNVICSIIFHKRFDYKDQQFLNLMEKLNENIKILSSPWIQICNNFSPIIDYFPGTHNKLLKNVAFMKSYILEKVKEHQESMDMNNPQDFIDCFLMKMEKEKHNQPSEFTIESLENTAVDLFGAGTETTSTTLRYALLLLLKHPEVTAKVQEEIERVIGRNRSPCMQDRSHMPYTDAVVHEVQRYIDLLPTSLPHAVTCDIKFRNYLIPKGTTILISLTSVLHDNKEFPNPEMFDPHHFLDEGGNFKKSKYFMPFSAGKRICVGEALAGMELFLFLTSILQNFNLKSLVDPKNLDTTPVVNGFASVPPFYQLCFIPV
# [14] = Volume of distribution at steady state in dog rat at 1 mg/kg, iv or […], po; type: ADME, organism-based, Canis lupus familiaris; details: in vivo, read-out: Vdss
# Rattus norvegicus [15] = assay: Effect on sleep-wake stages in Sprague-Dawley rat sleep-wake EEG paradigm model at 3 mg/kg, po; type: ADME, organism-based; parameters: dose 3 mg/kg, route oral; details: in vivo; in short: as §1
# [16] = Cardiotoxicity assessed as proarrhythmic potency in rabbit Purkinje fibers; type: toxicity, tissue-based, Oryctolagus cuniculus, Purkinje fiber
# [17] = Tmax in Sprague-Dawley rat at […], iv or 10 mg/kg, po; type: ADME, organism-based; details: in vivo
# [18] = Drug metabolism in human liver microsomes at 5 uM after 15 mins; type: ADME, Microsome; details: read-out: Drug metabolism
# In short: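 Compound at 5 μM incubated 15 min with human liver microsomes; read-out is % of compound metabolized. Values are the mean of at least two experiments.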
# [19] = Protein binding in human plasma; type: ADME, cell-free; details: read-out: PPB (converted)
# [20] = Clearance in Sprague-Dawley rat at […], iv; type: ADME, organism-based; parameters: dose 2.5 mg/kg, route intravenous; details: in vivo
# [21] = Half life in dog rat at 1 mg/kg, iv or […], po; type: ADME, organism-based, Canis lupus familiaris; details: in vivo
# TK6 [22] = assay: Genotoxicity in human TK6 cells in absence of rat liver S9 fraction up to 150 ug/ml; type: toxicity, cell-based; in short: as §2
# [23] = Tmax in dog rat at 1 mg/kg, iv or […], po; type: ADME, organism-based, Canis lupus familiaris; details: in vivo
# [24] = Cmax in Sprague-Dawley rat at […], iv or 10 mg/kg, po; type: ADME, organism-based; details: in vivo
# [25] = Half life in Sprague-Dawley rat at […], iv; type: ADME, organism-based; parameters: dose 2.5 mg/kg, route intravenous; details: in vivo
# [26] = AUC (0 to infinity) in Sprague-Dawley rat at 10 mg/kg, po; type: ADME, organism-based; parameters: time infinity, dose 10 mg/kg, route oral; details: plasma
# [27] = Cmax in dog rat at 1 mg/kg, iv or […], po; type: ADME, organism-based, Canis lupus familiaris; details: in vivo
# Cytochrome P450 1A2 = molecular target: T1, Cytochrome P450 1A2 (Homo sapiens, UniProt P05177); assay: Inhibition of CYP1A2; type: ADME
# T1 sequence (P05177 whole entry): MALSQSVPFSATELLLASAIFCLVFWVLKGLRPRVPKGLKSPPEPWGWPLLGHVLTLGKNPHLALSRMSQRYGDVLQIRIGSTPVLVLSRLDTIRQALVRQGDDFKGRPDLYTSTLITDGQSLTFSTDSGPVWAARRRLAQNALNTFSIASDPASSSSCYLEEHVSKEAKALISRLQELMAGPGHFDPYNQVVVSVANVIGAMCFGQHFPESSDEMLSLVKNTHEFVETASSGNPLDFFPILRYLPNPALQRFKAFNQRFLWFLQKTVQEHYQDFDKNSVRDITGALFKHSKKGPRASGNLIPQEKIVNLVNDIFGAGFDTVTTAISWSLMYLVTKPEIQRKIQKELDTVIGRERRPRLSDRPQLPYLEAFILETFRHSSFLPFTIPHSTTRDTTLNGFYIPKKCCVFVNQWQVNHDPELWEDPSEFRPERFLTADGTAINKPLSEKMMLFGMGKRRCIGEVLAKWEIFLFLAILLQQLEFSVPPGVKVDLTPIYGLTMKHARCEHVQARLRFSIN
# [28] = Volume of distribution at steady state in Sprague-Dawley rat at […], iv or 10 mg/kg, po; type: ADME, organism-based; details: in vivo, read-out: Vdss
# Cavia porcellus = assay: Cardiotoxicity in anesthetized guinea pig assessed as proarrhythmic potency; type: toxicity, organism-based; details: in vivo
# [29] = Ratio of drug level in brain to plasma in Swiss mouse at 10 mg/kg, sc administered as single dose measured 1 hr post dose; type: ADME, organism-based; parameters: dose 10 mg/kg, route subcutaneous; details: read-out: BPR
# In short: (§3)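 Swiss mice given a single 10 mg/kg sc dose at 1 mg/mL in 20% HP-β-CD + HCl solution, pH 4. Brain and plasma levels taken 1 h post dose. Values are geometric means of at least two runs.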
# [30] = Oral bioavailability in Sprague-Dawley rat at 10 mg/kg; type: ADME, organism-based; details: in vivo
# [31] = Drug level in Swiss mouse brain at 10 mg/kg, sc administered as single dose measured 1 hr post dose; type: ADME, organism-based; parameters: dose 10 mg/kg, route subcutaneous; details: read-out: Drug uptake; in short: as §3
# [32] = Drug metabolism in mouse liver microsomes at 5 uM after 15 mins; type: ADME, Microsome; details: read-out: Drug metabolism
# Rattus norvegicus [33] = assay: Inhibition of REM sleep state in po dosed Sprague-Dawley rat sleep-wake EEG paradigm model; type: functional; details: read-out: MED
# MDR1 [34] = assay: Apparent permeability from basolateral to apical side in MDR1 expressing pig LLC-PK1 cells; type: ADME, cell-based, Sus scrofa
# [35] = Plasma concentration in Swiss mouse at 10 mg/kg, sc administered as single dose measured 1 hr post dose; type: ADME, organism-based; parameters: dose 10 mg/kg, route subcutaneous; in short: as §3
# [36] = Protein binding in rat plasma; type: ADME, cell-free; details: read-out: PPB (converted)
structure (smiles),measurement,setting,value
FC(F)(F)c1c(N2CCC(c3ccccc3)CC2)ccn2c(CC3CC3)nnc12,Activity,Rattus norvegicus [1],Non-toxic
same,INH,Rattus norvegicus [2],0.14 ng/mL
same,inhibition,Rattus norvegicus [3],Active
same,IC50,Cytochrome P450 3A4,> 30 µM
same,pKa,[4],4.1
same,IC50,Cytochrome P450 2C19,20 µM
same,NOAEL,Canis familiaris,6625 ng/mL
same,Activity,Salmonella typhimurium,Non-toxic
same,Papp A→B,MDR1 [5],12 ×10⁻⁶ cm/s
same,Activity,Rattus norvegicus [6],Active
same,Activity,Mus musculus [7],Dose-dependent effect
same,ED50,Mus musculus [7]; sc,5.4 mg/kg
same,clearance,[8],29 mL/min/kg
same,AUC(0-inf),[9],531 ng·h/mL
same,IC50,Cytochrome P450 2D6,> 30 µM
same,logD,[10],4.4
same,bioavailability,[11],18%
same,Activity,TK6 [12],Non-toxic
same,INH,Mus musculus [13],2.6 ng/mL
same,IC50,Cytochrome P450 2C9,11 µM
same,Vd,[14],1.3 L/kg
same,Activity,Rattus norvegicus [15],Non-toxic
same,NOAEL,[16],0.075 µM
same,Tmax,[17],30 min
same,"metabolised at […], 5 µM",[18],23%
same,fraction unbound,[19],0.0018
same,clearance,[20],35 mL/min/kg
same,half-life,[21],48 min
same,Activity,TK6 [22],Non-toxic
same,Tmax,[23],30 min
same,Cmax,[24],482 ng/mL
same,half-life,[25],162 min
same,AUC(0-inf),[26],1800 ng·h/mL
same,Cmax,[27],218 ng/mL
same,IC50,Cytochrome P450 1A2,> 30 µM
same,Vd,[28],1.4 L/kg
same,NOAEL,Cavia porcellus,9000 ng/mL
same,Kp at 1 h,[29],1.4
same,bioavailability,[30],36%
same,concentration at 1 h,[31],849 ng/mL
same,"metabolised at […], 5 µM",[32],25%
same,minimal effective dose,Rattus norvegicus [33],3 mg/kg
same,Papp B→A,MDR1 [34],6 ×10⁻⁶ cm/s
same,concentration at 1 h,[35],671 ng/mL
same,fraction unbound,[36],0.0035
